Results as given in ChEMBL document CHEMBL1154181 (J Med Chem, 2009).

Assays:
Mus musculus [1] = experiment: (§1) Antinociceptive activity against radiant heat-induced nociception in icv dosed CD1 mouse assessed as increase in tail withdrawal latency measured after 15 to 120 mins postdose by tail flick test; type: functional
Outline: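 Male CD-1 mice anesthetized with ketamine-xylazine (80 + 10 mg/kg ip). Dosed into the right lateral ventricle (+2 mm ML, −0.3 mm AP to bregma, 2 mm depth). Tail flick with radiant heat, cut-off 15 s. Latency read at 15–120 min as %MPE.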

Mus musculus [2] = experiment: Antinociceptive activity against radiant heat-induced nociception in CD1 mouse assessed as tail withdrawal latency at 1 mg/kg, po measured after 15 to 120 mins postdose by tail flick test; type: functional
Outline: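 Male CD-1 mice (25–30 g), dosed orally at 1 mg/kg. Tail flick: radiant heat focused 3–4 cm from the tail tip, cut-off 15 s at 15 V. Hot plate: 48.5 ± 0.1 °C, licking, paw jerk or jump, cut-off 60 s. Baseline is the mean of three readings 15 min apart. Latency followed to 120 min (tail) or 90 min (plate); data as %MPE.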

Mus musculus [3] = experiment: as §1, with “po” for “icv”, “test in presence of 2 mg/kg, ip alpha-2-adrenergic receptor antagonist yohimbine hydrochloride administered 30 mins before compound infusion” for “test”; type: functional
Outline: (§2)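 Antagonist given ip 30 min before oral dosing (naloxone 1, mecamylamine 2, yohimbine 2, CGP 35348 50 mg/kg). Tail flick with radiant heat at the tail tip, cut-off 15 s; latencies at 15–120 min converted to %MPE. Peak-time quantal response (≥50% MPE); ED50 from at least four groups of six male CD-1 mice.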

Mus musculus [4] = experiment: (§3) Antinociceptive activity against radiant heat-induced nociception in po dosed CD1 mouse assessed as increase in tail withdrawal latency measured after 15 to 120 mins postdose by tail flick test in presence of 1 mg/kg, ip opioid receptor antagonist naloxone hydrochloride administered 30 mins before compound infusion; type: functional; outline: as §2
[5] = target: T1, Alpha-2A adrenergic receptor (Homo sapiens, UniProt P08913); experiment: Displacement of [3H][…] from human recombinant adrenergic alpha2A receptor expressed in insect Sf9 cells after 60 mins
T1 sequence (P08913 whole entry): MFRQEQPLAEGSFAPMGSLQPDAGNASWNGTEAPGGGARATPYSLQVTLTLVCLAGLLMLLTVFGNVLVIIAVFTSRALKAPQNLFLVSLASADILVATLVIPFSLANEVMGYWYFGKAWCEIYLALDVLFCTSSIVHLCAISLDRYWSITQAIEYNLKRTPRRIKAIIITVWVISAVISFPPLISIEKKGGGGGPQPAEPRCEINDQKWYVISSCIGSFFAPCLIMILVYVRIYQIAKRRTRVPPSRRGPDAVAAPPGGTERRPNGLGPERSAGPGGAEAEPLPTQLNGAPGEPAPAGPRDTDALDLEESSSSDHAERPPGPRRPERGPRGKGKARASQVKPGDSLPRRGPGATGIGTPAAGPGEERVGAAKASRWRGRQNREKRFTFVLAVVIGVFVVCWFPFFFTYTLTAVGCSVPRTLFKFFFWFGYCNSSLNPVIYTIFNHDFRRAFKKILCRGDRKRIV

[6] = target: T2, Alpha-2A adrenergic receptor (Homo sapiens) (UniProt P08913); experiment: Inhibition of [3H][…] binding to human recombinant adrenergic alpha2A receptor expressed in insect Sf9 cells at 10 uM after 60 mins
T2 sequence (whole entry): T1 sequence (P08913 whole entry)
Outline: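 Sf9 membranes expressing human recombinant α2A, with 1 nM [3H]-MK-912. Nonspecific binding defined by 10 μM WB-4101. Buffer 50 mM Tris-HCl pH 7.4, 12.5 mM MgCl2, 2 mM EDTA. Incubated 60 min at 25 °C, then filtered and counted by scintillation. Duplicate; 1% DMSO final.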

Mus musculus [7] = experiment: Antinociceptive activity against thermal nociception in po dosed CD1 mouse assessed as increase in latency period to elicit jumping or hind paw licking measured after 15 to 90 mins postdose by hot plate method in presence of 2 mg/kg, ip alpha-2-adrenergic receptor antagonist yohimbine hydrochloride administered 30 mins before compound infusion; type: functional
Outline: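 Antagonist given ip 30 min before oral dosing (naloxone 1, mecamylamine 2, yohimbine 2, CGP 35348 50 mg/kg). Hot plate at 48.5 ± 0.1 °C inside a cylinder, cut-off 60 s; latencies at 15–90 min as %MPE. Peak-time quantal response (≥50% MPE); ED50 from at least four groups of six male CD-1 mice.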

[8] = target: T3, Alpha-2C adrenergic receptor (Homo sapiens) (UniProt P18825); experiment: Inhibition of radioligand binding to human adrenergic Alpha-2C receptor at 10 uM after 60 mins
T3 sequence (whole entry): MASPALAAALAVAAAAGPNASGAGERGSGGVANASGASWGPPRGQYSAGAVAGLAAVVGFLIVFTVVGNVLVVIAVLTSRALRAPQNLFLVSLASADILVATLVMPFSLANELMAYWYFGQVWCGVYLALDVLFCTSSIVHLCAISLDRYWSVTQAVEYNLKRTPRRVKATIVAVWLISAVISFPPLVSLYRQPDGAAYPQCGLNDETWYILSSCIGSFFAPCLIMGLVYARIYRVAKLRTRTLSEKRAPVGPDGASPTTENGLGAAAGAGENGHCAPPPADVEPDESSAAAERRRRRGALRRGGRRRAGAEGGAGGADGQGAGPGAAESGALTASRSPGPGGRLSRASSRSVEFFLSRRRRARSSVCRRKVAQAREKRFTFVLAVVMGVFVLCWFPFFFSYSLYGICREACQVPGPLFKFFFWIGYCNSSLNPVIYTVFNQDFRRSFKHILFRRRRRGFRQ

Mus musculus [9] = experiment: as §3, with “of 50” for “of 1”, “ip GABAB” for “ip opioid”, “antagonist CGP-35348” for “antagonist naloxone hydrochloride”; type: functional; outline: as §2
Mus musculus [10] = experiment: Antinociceptive activity against thermal nociception in po dosed CD1 mouse assessed as increase in latency period to elicit jumping or hind paw licking measured after 15 to 90 mins postdose by hot plate method; type: functional
Mus musculus [11] = experiment: Antinociceptive activity against thermal nociception in po dosed CD1 mouse assessed as latency period to elicit jumping or hind paw licking at 1 mg/kg, po measured after 15 to 90 mins postdose by hot plate method in presence of 0.1 to 1 mg/kg, ip alpha-1-adrenergic receptor antagonist prazosin administered 15 mins before compound infusion; type: functional
Outline: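 Male CD-1 mice given prazosin ip (0.1 or 1 mg/kg) 15 min before oral dosing at 1 mg/kg. Tail flick: radiant heat 3–4 cm from the tail tip, cut-off 15 s. Hot plate: 48.5 °C, cut-off 60 s. Baseline is the mean of three readings 15 min apart. Latency followed over time and expressed as %MPE.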

Mus musculus [12] = experiment: Antinociceptive activity against radiant heat-induced nociception in po dosed CD1 mouse assessed as increase in tail withdrawal latency measured after 15 to 120 mins postdose by tail flick test; type: functional
Outline: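 Male CD-1 mice, 25–30 g; oral dosing. Radiant heat focused 3–4 cm from tail tip of hand-restrained mice; tail withdrawal latency recorded, cutoff 15 s at 15 V. Baseline = mean of three readings 15 min apart; latency at 15–120 min.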

Mus musculus [13] = experiment: Ratio of morphine ED50 to compound ED50 for antinociceptive activity against thermal nociception in po dosed CD1 mouse; type: functional
Outline: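 Compound and morphine were dosed po in male CD-1 mice. Hot plate was held at 48.5 ± 0.1 °C, scored as paw lick, jerk or jump, with a 60 s cutoff, read at 15–90 min. Tail flick used radiant heat with a 15 s cutoff. Baseline was the mean of three readings. Peak-time %MPE was made quantal, and ED50 came from at least four groups of six mice.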

IC50 [5]: 320 nM
Emax [6]: 100%
Emax [8]: 71%
SMILES: C=Cc1c(C)nn(CCCN2CCN(c3ccc(C)cc3)CC2)c(=O)c1N
ED50 (Mus musculus [1]): 3.5 µg
Activity (Mus musculus [2]): 30 min
ED50 (Mus musculus [3]): 6.1 mg/kg
ED50 (Mus musculus [4]): 1.2 mg/kg
ED50 (Mus musculus [7]): 8.6 mg/kg
ED50 (Mus musculus [9]): 0.5 mg/kg
ED50 (Mus musculus [10]): 0.5 mg/kg
Activity (Mus musculus [11]): 120 min
ED50 (Mus musculus [12]): 0.8 mg/kg
Ratio ED50 (Mus musculus [13]): 4
